Experimental findings from ChEMBL document CHEMBL5329160, “Design, synthesis, and mechanistic study of 2-piperazineone-bearing peptidomimetics as novel HIV capsid modulators” (RSC Med Chem, 2023) are described below.

A word on the EC50: it is the midpoint of the concentration-response curve. For orientation: Kd means the equilibrium constant for the complex coming apart. The low end stands for a tighter complex, the high end for a looser complex. For orientation: CC50 means the concentration giving 50% cytotoxicity.

The nature of data set [1]: Metabolic stability in human liver assessed as intrinsic clearance at 1 uM preincubated for 10 mins followed by NADPH addition and measured after 60 mins. The settings on record: read-out: CLH.
The target in data set [2] is Structural capsid protein (Human immunodeficiency virus 1) (UniProt Q76129). Nature of the data set: Ratio of Kd for HIV-1 NL4-3 monomeric capsid protein to Kd for HIV-1 NL4-3 hexameric capsid protein.
Structural capsid protein (Human immunodeficiency virus 1), sequence (Q76129 as listed by the source): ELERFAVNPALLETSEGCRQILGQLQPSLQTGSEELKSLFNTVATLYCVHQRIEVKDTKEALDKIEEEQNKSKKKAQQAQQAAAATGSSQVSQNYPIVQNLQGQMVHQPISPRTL
For data set [3], the system named is Human immunodeficiency virus 2. Description: Antiviral activity against HIV-2 ROD infected in MT4 cells assessed as protection against virus induced cytotoxicity and measured after 5 days by MTT spectrophotometric assay. The settings on record: Human immunodeficiency virus 2, ROD, MT4, 120 h. In kind it is functional, organism-based. For orientation: Formazan colour is commonly taken as a measure of viable cells.

Data set [4] addresses T1, Structural capsid protein (Human immunodeficiency virus 1, UniProt Q76129). Nature of the data set: Binding affinity to HIV-1 NL4-3 monomeric capsid protein by SPR analysis. The gist of the method:
(§1)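 SPR binding isotherms averaged over 3 replicates, with error bars as SD.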
In general terms: SPR reads the build-up and loss of mass on a sensor chip optically.

Data set [5] has as its target Structural capsid protein (Human immunodeficiency virus 1) (UniProt Q76129). Nature of the data set: Binding affinity to HIV-1 NL4-3 hexameric capsid protein assessed as Koff by SPR analysis. The settings on record: filed as modulator.
A short description of data set [6]: Selectivity index, ratio of CC50 for human MT4 cells to EC50 for HIV-2 ROD infected in human MT4 cells. In kind it is toxicity, cell-based. The settings on record: read-out: Ratio CC50/EC50.
Data set [7] in a line: Selectivity index, ratio of CC50 for human MT4 cells to EC50 for HIV-1 IIIB infected in human MT4 cells. It is filed as toxicity, cell-based. The settings on record: read-out: Ratio CC50/EC50.
Data set [8] can be described thus: Cytotoxicity against human MT4 cells assessed as reduction in cell viability after 5 days by MTT assay. In kind it is toxicity, cell-based. The settings on record: time 5 day.
Data set [9] addresses T1, Structural capsid protein. Description: Binding affinity to HIV-1 NL4-3 hexameric capsid protein by SPR analysis. The gist of the method: as §1
The subject of data set [10] is Human immunodeficiency virus 1. Nature of the data set: Antiviral activity against HIV-1 IIIB infected in MT4 cells assessed as protection against virus induced cytotoxicity incubated for 5 days by MTT assay. The settings on record: Human immunodeficiency virus 1, IIIB, MT4, 120 h. It is filed as functional, organism-based.
Data set [11] deals with Human immunodeficiency virus 1. Nature of the data set: Antiviral activity against late stage HIV-1 infected in U87.CD4.CXCR4 cells assessed as viral infection at 1 uM preincubated with virus for 48 hrs followed by cell addition and measured after 48 hrs by luciferase based luminometer assay (reference value: 100 +/- 11 %). It is filed as functional. The settings on record: time 96 hrs.

Data set [12] relates to Human immunodeficiency virus 1. Nature of the data set: Antiviral activity against early stage HIV-1 infected in U87.CD4.CXCR4 cells assessed as viral infection at 1 uM preincubated with virus followed by cell addition and measured after 48 hrs by luciferase based luminometer assay (reference value: 100 +/- 8.4 %). In kind it is functional.
Data set [13] can be described thus: Metabolic stability in human liver microsomes assessed as remaining compound at 1 uM after 60 mins in presence of NADPH. In kind it is ADME, Microsome. The settings on record: read-out: Stability. An outline of the steps:
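Human liver microsomes at 0.5 mg protein/mL in 100 mM potassium phosphate, compound at 1 µM final (0.99% ACN, 0.01% DMSO). After 10 min pre-warming of the microsomes at 37°C, NADPH (1 mM final, in 10 mM MgCl2) was added. Incubated at 37°C with shaking, sampled at 0, 5, 15, 30, 45 and 60 min into cold ACN with internal standards. LC-MS/MS analysis; T1/2 and CLint(mic) (µL/min/mg) from first-order kinetics.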

Data set [14] deals with Human immunodeficiency virus 1. Nature of the data set: Antiviral activity against HIV-1 infected in MT4 cells. It is filed as functional, organism-based. The settings on record: Human immunodeficiency virus 1, MT4.
Data set [15] is described as follows: Metabolic stability in human liver microsomes assessed as remaining compound at 1 uM after 60 mins in absence of NADPH. In kind it is ADME, Microsome. The settings on record: read-out: Stability. An outline of the steps: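 No-cofactor control: human liver microsomes at 0.5 mg protein/mL in 100 mM phosphate buffer with compound at 1 µM, buffer added in place of NADPH. Incubated 60 min at 37°C with shaking, then quenched with cold ACN containing tolbutamide and labetalol internal standards. Centrifuged, supernatant diluted in water, analysed by LC-MS/MS.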
For orientation: Microsomes from liver hold many membrane-bound enzymes, among them those of drug oxidation.

For data set [16], the system named is Human immunodeficiency virus 1. Description: Antiviral activity against early stage HIV-1 infected in U87.CD4.CXCR4 cells assessed as viral infection at 60 uM preincubated with virus followed by cell addition and measured after 48 hrs by luciferase based luminometer assay (reference value: 100 +/- 8.4 %). It is filed as functional.
Data set [17] concerns Human immunodeficiency virus 1. Nature of the data set: Antiviral activity against late stage HIV-1 infected in U87.CD4.CXCR4 cells assessed as viral infection at 60 uM preincubated with virus for 48 hrs followed by cell addition and measured after 48 hrs by luciferase based luminometer assay (reference value: 100 +/- 11 %). It is filed as functional. The settings on record: time 96 hrs.

The nature of data set [18]: Metabolic stability in human microsomes assessed as intrinsic clearance at 1 uM preincubated for 60 mins followed by NADPH addition and measured after 60 mins. It is filed as ADME, Microsome. The settings on record: time 120 min, read-out: CLH.

T1 sequence (Q76129 whole entry): as the sequence (Q76129 as listed by the source) above

In the case of `O=C(O)Cc1ccccc1Nc1c(Cl)cccc1Cl` [DICLOFENAC], in [1], the CLint scaled at 1 µM is 3.3 mL/min/kg.
For the compound `COc1ccc(N(C)C(=O)[C@H](Cc2cc(F)cc(F)c2)NC(=O)CN2CCN(C(=O)c3ccccc3C(F)(F)F)CC2=O)cc1`, the Ratio in data set [2] was 2.2. The half-maximal effective concentration (EC50) in data set [3] came out at 5 µM; in data set [10] it was 12 µM. Besides, the Kd in data set [4] is 12 µM; in [9], 5.3 µM. Besides, the K in data set [5] was found to be 0.25 s⁻¹. Besides, the selectivity ratio in [6] was determined as 22; in data set [7], 9.2. The CC50 at 120 h in [8] was 110 µM.
With `Cc1[nH]c2ccccc2c1CC(=O)[C@@H](Cc1ccccc1)C(=O)N(C)c1ccccc1`, the Ratio in data set [2] amounted to 21.4. Besides, the values for the Activity in data set [11] and in data set [12] were 150% and -0.12%, respectively. Also, the values for the EC50 in [3] and in data set [10] were 4.2 µM and 0.75 µM, respectively. In addition, the dissociation constant Kd came out at 3.4 µM in [4] and 0.16 µM in [9]. For the same compound, the K in data set [5] was 0.018 s⁻¹. In addition, in data set [1], the CLint scaled at 1 µM was 2.6 mL/min/kg. Besides, in data set [8], the CC50 at 120 h came to 32 µM. In addition, in [13], the remaining at 1 h, 1 µM stood at 0%.
Turning to `CC(C)(C#Cc1ccc(-c2ccc(Cl)c3c(NS(C)(=O)=O)nn(CC(F)(F)F)c23)c([C@H](Cc2cc(F)cc(F)c2)NC(=O)Cn2nc(C(F)(F)F)c3c2C(F)(F)[C@@H]2C[C@H]32)n1)S(C)(=O)=O`, the EC50 in [14] is 0.000105 µM.
In the case of `COc1ccc(N(C)C(=O)[C@H](Cc2cc(F)cc(F)c2)NC(=O)CN2CCN(C(=O)c3ccccc3[N+](=O)[O-])CC2=O)cc1`, the results for the remaining at 1 h, 1 µM in [15] and in [13] were 96% and 0.23%, respectively. Also, the Ratio in data set [2] is 2.5. In addition, the Activity in [16] was found to be 8.1%; in data set [17], 10%. Further, the values for the EC50 in data set [3] and in [10] were 6.3 µM and 6 µM, respectively. Moreover, the Kd amounted to 13 µM in [4] and 5.2 µM in [9]. Besides, in data set [5], the K was 0.25 s⁻¹. Further, the selectivity ratio was 25 in data set [6] and 27 in data set [7]. Also, in [1], the CLint scaled at 1 µM is 3.3 mL/min/kg. In addition, in data set [8], the CC50 at 120 h stood at 160 µM.
On to `C[C@]12CC[C@H]3[C@@H](CCC4=CC(=O)CC[C@@]43C)[C@@H]1CC[C@@H]2O` [TESTOSTERONE], for which the microsomal CLint at 1 µM in data set [18] is 83 µL/min/mg. The CLint scaled at 1 µM in [1] was found to be 74 mL/min/kg.
`COc1ccc(N(C)C(=O)[C@H](Cc2ccccc2)NC(=O)CN2CCN(C(=O)c3ccccc3C(F)(F)F)CC2=O)cc1`: the EC50 in [3] amounted to 2.9 µM; in [10], 21 µM. The selectivity ratio was determined as 45 in data set [6] and 6.2 in data set [7]. The CC50 at 120 h in [8] is 130 µM.
On to `COc1ccc(N(C)C(=O)[C@H](Cc2cc(F)cc(F)c2)NC(=O)CN2CCN(C(=O)c3ccc(C)cc3)CC2=O)cc1`, for which the EC50 in [3] was 35 µM; in data set [10], 32 µM. For the same compound, the selectivity ratio is 2.1 in [6] and 2.3 in [7]. Also, in data set [8], the CC50 at 120 h worked out at 74 µM.
On to `COc1ccc(N(C)C(=O)[C@H](Cc2ccccc2)NC(=O)CN2CCN(C(=O)c3cccc(C(F)(F)F)c3)CC2=O)cc1`, for which the EC50 in [3] and in data set [10] was more than 6.7 µM each time. For the same compound, the selectivity ratio in data set [6] and in [7] was less than 1 throughout. Besides, the CC50 at 120 h in [8] amounted to 6.7 µM.
